Reference: PMC8154207 (JACS Au, 2021)
pEC50: −log10 of the molar value. Values joined by “and” are separate entries in the source; they are usually repeats but may differ in a detail not shown here. Identical values can stand only once. Like-named read-outs stand apart in the source and are kept apart here.

Key:
A549 cells [1] = test: SRB cytotoxicity assay, 2D monolayer; type: cell-based, human; conditions: read-out: EC50 A549
In short: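 Cells were seeded in 96-well plates (A549 5000, A375 7000, MCF7 8000, MRC5 6000 cells/well) in OptiMEM with 2.4% FCS, then held 24 h at 37 °C, 7.0% CO2. Six concentrations were added in triplicate for 72 h. Plates were fixed with cold 10% TCA (4 °C, ≥4 h), stained with 0.6% SRB (30 min) and solubilized in 10 mM Tris; absorbance read at 510 nm. EC50 was taken versus untreated wells; three independent experiments, 95% CI.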

A549 cells [2] = test: Mitochondrial membrane potential, TRME staining, flow cytometry; type: cell-based, human; conditions: 20 μM, 24 h (CCCP 20 μM, 1 h), FACS
In short: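 A549 cells were seeded at 1 × 10^5 per well, grown 24 h under normoxia, then exposed to compound for 24 h. After a PBS wash, cells were stained with TRME at 150 nM for 30 min; the positive control got CCCP before staining. Harvested cells were analysed by flow cytometry, excitation 488 and emission 575.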

[3] = target: Kv11.1 (hERG) potassium channel (Homo sapiens, UniProt Q12809); test: [3H]dofetilide displacement assay on HEK293 Kv11.1 cell membranes; type: binding; conditions: tested concentration 10 μM
In short: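 HEK293 Kv11.1 membranes (30 μg protein) were loaded with 2 nM [3H]dofetilide at 15 °C for 90 min. Dissociation was started with 10 μM unlabeled dofetilide, without or with 10 μM test compound, for 10 min. Samples were filtered through GF/B, washed twice with ice-cold buffer and counted by scintillation. Binding (%) = 100% − [3H]dofetilide binding remaining.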

Sequence of Kv11.1 (hERG) potassium channel (Q12809 whole entry): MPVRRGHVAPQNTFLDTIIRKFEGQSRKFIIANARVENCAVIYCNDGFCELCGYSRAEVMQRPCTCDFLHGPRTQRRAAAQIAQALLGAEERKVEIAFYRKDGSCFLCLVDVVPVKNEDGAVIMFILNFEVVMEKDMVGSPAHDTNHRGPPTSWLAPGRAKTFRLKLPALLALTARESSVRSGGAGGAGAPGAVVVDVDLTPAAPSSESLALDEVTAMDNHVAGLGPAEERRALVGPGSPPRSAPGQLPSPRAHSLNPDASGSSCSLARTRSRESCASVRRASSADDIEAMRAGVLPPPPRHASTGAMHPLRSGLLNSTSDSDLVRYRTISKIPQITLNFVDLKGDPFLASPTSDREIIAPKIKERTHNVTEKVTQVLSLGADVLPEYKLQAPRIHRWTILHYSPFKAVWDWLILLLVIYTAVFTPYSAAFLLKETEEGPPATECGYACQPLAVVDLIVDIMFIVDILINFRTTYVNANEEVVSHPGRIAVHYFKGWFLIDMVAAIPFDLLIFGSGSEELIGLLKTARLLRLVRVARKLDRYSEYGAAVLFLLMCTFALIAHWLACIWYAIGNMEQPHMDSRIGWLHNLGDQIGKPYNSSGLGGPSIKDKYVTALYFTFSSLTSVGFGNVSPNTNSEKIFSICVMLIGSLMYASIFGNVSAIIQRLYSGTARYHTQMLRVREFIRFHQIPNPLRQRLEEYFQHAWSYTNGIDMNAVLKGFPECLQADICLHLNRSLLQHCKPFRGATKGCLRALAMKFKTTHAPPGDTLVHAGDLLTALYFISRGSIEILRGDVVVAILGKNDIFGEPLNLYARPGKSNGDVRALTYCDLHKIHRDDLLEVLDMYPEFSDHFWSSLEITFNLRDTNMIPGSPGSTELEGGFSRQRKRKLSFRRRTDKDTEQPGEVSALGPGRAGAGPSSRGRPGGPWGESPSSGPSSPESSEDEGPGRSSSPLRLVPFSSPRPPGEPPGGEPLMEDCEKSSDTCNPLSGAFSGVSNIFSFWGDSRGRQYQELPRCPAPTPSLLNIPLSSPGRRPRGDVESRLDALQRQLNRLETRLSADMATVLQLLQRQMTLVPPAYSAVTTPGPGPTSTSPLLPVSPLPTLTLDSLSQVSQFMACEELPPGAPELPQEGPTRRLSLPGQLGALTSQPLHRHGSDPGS

SMILES	pEC50 (A549 cells [1]; 2D monolayer, hypoxic (1% O2))	Influence on mitochondrial membrane potential (A549 cells [2])	pEC50 (A549 cells [1]; Homo sapiens, A549, 72 h)	Kv11.1 binding (100% - [3H]dofetilide binding remaining) [3]	[3H]dofetilide binding remaining [3]
N.N.[Cl][Pt][Cl] [cisplatin, reference compound]	4.62	–	–	–	–
N#CC(C#N)=NNc1cccc(Cl)c1 [CCCP, carbonyl cyanide m-chlorophenyl hydrazone, reference compound]	–	dramatically reduced percentage of intact mitochondrial membranes	–	–	–
c1cc(Nc2cc3ccccc3cn2)nc(-c2cccc(Nc3cc4ccccc4cn3)n2)c1 [H2biqbpy1, N6,N6′-di(isoquinolin-3-yl)-[2,2′-bipyridine]-6,6′-diamine]	–	–	< 3.70	36% and 36 ± 4%	64 ± 4%
c1cc(Nc2ccc3ccccc3n2)nc(-c2cccc(Nc3ccc4ccccc4n3)n2)c1 [H2biqbpy2, N6,N6′-di(quinolin-2-yl)-[2,2′-bipyridine]-6,6′-diamine]	–	–	4.92	84% and 84 ± 4%	16 ± 4%
